Measurements pooled from the literature.
Protocols differ between the studies behind these lines.
Target: Casein kinase I isoform alpha-like (CSNK1A1L, Homo sapiens, UniProt Q8N752)
Residues used in one study (Q8N752 1-337): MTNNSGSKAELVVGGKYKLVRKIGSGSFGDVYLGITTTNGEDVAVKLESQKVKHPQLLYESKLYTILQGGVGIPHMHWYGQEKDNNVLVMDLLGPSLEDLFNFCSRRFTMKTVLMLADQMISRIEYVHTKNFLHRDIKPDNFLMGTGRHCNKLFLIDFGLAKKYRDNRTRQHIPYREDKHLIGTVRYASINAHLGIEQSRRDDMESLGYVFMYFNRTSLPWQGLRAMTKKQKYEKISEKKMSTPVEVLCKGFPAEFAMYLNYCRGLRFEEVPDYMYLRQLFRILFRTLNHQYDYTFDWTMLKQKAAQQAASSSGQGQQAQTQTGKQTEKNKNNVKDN

Compound | assay | conditions | remaining binding [%]
CCN1CCN(Cc2ccc(C(=O)Nc3ccc(C)c(Oc4ccc5c(c4)CC(=O)N5)c3)cc2C(F)(F)F)CC1 | binding, competition with immobilised ligand | 1 µM | 100
CNC(=O)[C@@H]1CC[C@@H](n2c(-c3ccc4cnccc4c3)nc3ccc(C(=O)NCc4cccc(C(N)=O)c4)cc32)C1 | binding, competition with immobilised ligand | 1 µM | 100
F[C@@H]1CCN(c2nccc(-c3cnn4ncccc34)n2)C1 | binding | 1 µM | 100
COc1ccc2c(c1)O[C@H](c1ccc(OC)c(OC)c1)C[C@@H]2NC(=O)C1(c2ccc3c(c2)OC(F)(F)O3)CC1 | cell-free assay, competition with immobilised ligand | 1 µM | 100
N[C@H]1CCN(c2nccc(-c3cnn4ncccc34)n2)C1 | binding | 1 µM | 100
Cc1c[nH]c2nccc(Oc3c(F)cc(Nc4cc(Cl)nc(N)n4)cc3F)c12 | cell-free assay, competition with immobilised ligand | 0.1 µM | 89
CN(c1nccc(-c2cnn3ncccc23)n1)C1CC1 | binding | 1 µM | 100
O=C(c1ccc(Nc2ncc(Cl)c(-c3cc4ccccc4s3)n2)cc1)N1CCC(N2CCCC2)CC1 | binding, competition with immobilised ligand | 1 µM | 100
Cc1nccc(COC(=O)N2C[C@@H]3[C@@H](CNC(=O)c4ccc5[nH]nnc5c4)[C@@H]3C2)n1 | cell-free assay, competition with immobilised ligand | 1 µM | 100
O=C(c1ccc(Nc2nccc(-c3cc4ccccc4s3)n2)cc1)N1CCC(N2CCCC2)CC1 | binding, competition with immobilised ligand | 1 µM | 98
O=C(NCC1CCOCC1)c1n[nH]cc1NC(=O)c1c(F)cccc1F | binding, competition with immobilised ligand | 1 µM | 85
CC(C)CC(=O)N1CCc2nc(-c3ccc(Br)cc3)nc(N(C)Cc3ccccc3)c2C1 | cell-free assay, competition with immobilised ligand | 0.1 µM | 100
CN(CCCC(F)(F)F)c1nccc(-c2cnn3ncccc23)n1 | binding | 1 µM | 91
CCC(=N\O)/C(C)=C/c1ccc(F)cc1 | cell-free assay, competition with immobilised ligand | 1 µM | 78
COc1cnc(Nc2cccc(S(N)(=O)=O)c2)nc1N1CCN(c2ccccc2)C(=O)C1 | binding, competition with immobilised ligand | 1 µM | 100
O=C(c1ccc(Nc2ncc(Cl)c(-c3ccc(Cl)s3)n2)cc1)N1CCC(N2CCCC2)CC1 | binding, competition with immobilised ligand | 1 µM | 100
FC(F)(F)Oc1cccc(-c2cnc3ccc(-c4ccncc4)nn23)c1 | cell-free assay, competition with immobilised ligand | 5 µM | 90
CC1CCCN1c1nccc(-c2cnn3ncccc23)n1 (stereo not drawn) | binding | 1 µM | 100
N#Cc1ccc(Nc2ccc3[nH]c(=O)[nH]c3c2)c(Cl)c1 | cell-free assay, competition with immobilised ligand | 1 µM | 100
C[C@@H]1CCN(c2nccc(-c3cnn4ncccc34)n2)C1 | binding | 1 µM | 81
C[C@@H](c1ccc(-n2cnc3c(N)ncnc32)cc1)N1CCc2nn(C)c(Cc3ccccc3)c2C1=O | binding, competition with immobilised ligand | 0.1 µM | 91
